From ChEMBL document CHEMBL4190221, “Inhibition of Proliferation of Vascular Smooth Muscle Cells by Cucurbitanes from Momordica charantia” (J Nat Prod, 2017)
Active and inactive are the calls of the source. The rule behind the calls is not given here.

What was measured:
VSMC [1] = experiment: Cytotoxicity against Sprague-Dawley rat VSMC assessed as decrease in cell viability at >5 uM after 24 hrs by MTT assay; format: cell-based
Summary of the method: (§1)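 Primary aortic smooth muscle cells from Sprague-Dawley rats, passages 7–10, grown in DMEM/10% FBS at 37 °C and seeded at 3.0 × 10^4 cells/mL. Cells were serum-starved 24 h, then exposed to compound for 24 h alongside a 0.1% DMSO control and a digitonin 100 μg/mL cytotoxicity control. MTT 5 mg/mL was added for 2 h, formazan taken up in DMSO, and OD read at 565 nm. Four independent experiments, each in triplicate.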

VSMC [2] = experiment: Cytotoxicity against Sprague-Dawley rat VSMC assessed as decrease in cell viability at 0.5 to 1 uM after 24 hrs by MTT assay; format: cell-based; summary of the method: as §1
VSMC [3] = experiment: Cytotoxicity against Sprague-Dawley rat VSMC assessed as decrease in cell viability at 5 to 10 uM after 24 hrs by MTT assay; format: cell-based; summary of the method: as §1
VSMC [4] = experiment: Inhibition of PDGF-induced Sprague-Dawley rat VSMC proliferation at 10 uM pretreated for 2 hrs followed by PDGF stimulation measured after 24 hrs by MTT assay relative to control; format: functional
Summary of the method: (§2)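 Rat aortic VSMCs (Sprague-Dawley, passages 7–10) were seeded at 3.0 × 10^4 cells/mL, grown 24 h in DMEM/10% FBS, then serum-starved 24 h. Compound was added 2 h before PDGF 25 ng/mL, followed by 24 h more incubation. Paclitaxel 1 μM served as positive control. MTT read-out at 565 nm. Four independent experiments in triplicate, compared against PDGF-stimulated cells.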

VSMC [5] = experiment: Inhibition of PDGF-induced Sprague-Dawley rat VSMC proliferation at 5 to 10 uM pretreated for 2 hrs followed by PDGF stimulation measured after 24 hrs by MTT assay; format: functional, cell-based; summary of the method: as §2

| Compound | Activity (VSMC [1]) | Activity (VSMC [2]) | Activity (VSMC [3]) | inhibition at 10 µM (VSMC [4]) | inhibition (VSMC [5]) |
| --- | --- | --- | --- | --- | --- |
| COC(C)(C)/C=C/C[C@@H](C)[C@H]1CC[C@@]2(C)[C@@H]3C=C[C@@]45OC(=O)[C@]3(CC[C@]12C)[C@@H]4CC[C@H](OC(=O)CC(=O)O)C5(C)C | Toxic | Non-Toxic | – | – | – |
| CO[C@H](C=C(C)C)C[C@@H](C)[C@H]1CC[C@@]2(C)[C@@H]3[C@@H](OC)C=C4[C@@H](CC[C@H](OC(=O)CC(=O)O)C4(C)C)[C@]3(C=O)CC[C@]12C | – | – | Non-Toxic | 67.9% | – |
| CO[C@H]1O[C@]23C=C[C@@H]4[C@@]1(CC[C@]1(C)[C@@H]([C@H](C)C/C=C/C(C)(C)OC)CC[C@@]41C)[C@@H]2CC[C@H](OC(=O)CC(=O)O)C3(C)C | – | – | Non-Toxic | 72.4% | – |
| COC(C)(C)/C=C/C[C@@H](C)[C@H]1CC[C@@]2(C)[C@@H]3[C@@H](O)C=C4[C@@H](CC[C@H](OC(=O)CC(=O)O)C4(C)C)[C@]3(C=O)CC[C@]12C | – | – | Non-Toxic | – | Active |
| C[C@H](C/C=C/C(C)(C)O)[C@H]1CC[C@@]2(C)[C@@H]3C=C[C@@]45OC(=O)[C@]3(CC[C@]12C)[C@@H]4CC[C@H](O[C@@H]1O[C@H](CO)[C@@H](O)[C@@H](O)[C@H]1O)C5(C)C | – | – | Non-Toxic | – | Active |
| CO[C@H]1O[C@]23C=C[C@@H]4[C@@]1(CC[C@]1(C)[C@@H]([C@H](C)C/C=C/C(C)(C)OC)CC[C@@]41C)[C@@H]2CC[C@H](OC(=O)C(=O)O)C3(C)C | – | – | Non-Toxic | – | – |
| C[C@H](C/C=C/C(C)(C)O)[C@H]1CC[C@@]2(C)[C@@H]3[C@@H](O)C=C4[C@@H](CC[C@H](OC(=O)CC(=O)O)C4(C)C)[C@]3(C=O)CC[C@]12C | – | – | Non-Toxic | – | Active |
